As a reminder, the CC50 is the concentration giving 50% cytotoxicity.

Calls of active or inactive are those of the source.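 Rule for the calls: active = cell viability under 70% at any tested concentration, a measure not printed in our tables; inactive = the rest.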

The subject of the assay is HEp-2 viability, luminescence cytotoxicity counter-screen. Nature of the assay: HEp-2 viability loss, luminescent readout – cell-based, synthesized compounds, set 5, cytotoxicity control for RSV inhibitor project, dose response (AID 493090). The gist of the method: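 Assay system: HEp-2 cells. Input: 10,595 cells/well. Dosing: 8-point twofold dilution series, 50 to 0.39 µM final, 0.5% DMSO. Schedule: 6 d compound exposure, 37 °C. Signal: CellTiter-Glo luminescence. Read-out basis: % viability vs cell controls, CC50 from constrained four-parameter fit. Repeats: each concentration tested in triplicate.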
Regarding `CCOC(=O)c1ccc2[nH]c3c(c2c1)CN(C)CC3`, the CC50 was > 50 µM (inactive).

Take `CC(=O)c1ccccc1NC(=O)[C@@H]1CCCN1S(=O)(=O)c1cccc2cccnc12`: the CC50 is > 50 µM (inactive).

As to `Cc1ncccc1NC(=O)[C@@H]1CCCN1S(=O)(=O)c1cccc2cccnc12`, the CC50 was > 50 µM (inactive).

Turning to `COCCCNC(=O)c1ccc(Cn2c(=O)c3ccccc3n(Cc3ccc(C)cc3)c2=O)cc1`, the CC50 is > 50 µM (inactive).

The values are drawn from PubChem BioAssay AID493090 (Southern Research Specialized Biocontainment Screening …, 2011).
